Data on 89 molecules can be found in PubChem BioAssay AID651560 (Sanford-Burnham Center for Chemical Genomics, 2012).

About 820 (0.23%) of roughly 360,000 compounds were called active. This is one part of a sample in which actives are shown more often than they occur.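 Rule for the calls: active = compounds that cut the enzyme signal by at least half of the control window in the single-dose screen; inactive = the rest.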

Sequence of Low molecular weight phosphotyrosine protein phosphatase (Homo sapiens) (P24666 whole entry, looked up): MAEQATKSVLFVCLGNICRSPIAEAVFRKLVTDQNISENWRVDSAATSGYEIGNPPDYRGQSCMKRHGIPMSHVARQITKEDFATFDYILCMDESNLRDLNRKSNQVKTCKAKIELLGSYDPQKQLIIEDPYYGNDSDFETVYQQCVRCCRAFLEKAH

This test has as its target Low molecular weight phosphotyrosine protein phosphatase (Homo sapiens) (UniProt P24666). Put plainly: inhibition of human LMPTP-A enzyme – biochemical, fluorescence intensity, uHTS, primary screen (AID 651560).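 Note: plate controls were DMSO wells with enzyme plus substrate for no effect and substrate without enzyme for full effect.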 As to conditions: recombinant LMPTP-A, OMFP fluorogenic substrate, at 20 µM, active compounds read high. The gist of the method:
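Test system: LMPTP-A phosphatase enzyme. Amount: LMPTP-A at 0.625 nM final in the reaction. Reagent: OMFP substrate, 400 µM final. Times: 50 min at room temperature. Signal: endpoint fluorescence intensity from OMFP dephosphorylation. Read-out basis: % inhibition. Benchmarks: no-enzyme and uninhibited controls.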
`CCOC(=O)Cc1cc(=O)[nH]c(/N=C(\N)Nc2ccc(OC)cc2)n1`: the inhibition was -0.31% (inactive).
Regarding `Cc1cc(N2C(=O)C(O)=C(C(=O)c3ccc(C)o3)C2c2ccc(OCc3ccccc3)cc2)no1` (centres undefined), the inhibition was 52.5% (active).
Turning to `Cc1c(CCC(=O)O)c(=O)oc2c(C)c(OCc3ccccc3Cl)ccc12`, the inhibition was 86.6% (active).
In the case of `O=C1COc2c1ccc(O)c2O`, the inhibition was 2.2% (inactive).
As for `Cc1ccc(C(=O)O)cc1-c1ccc(/C=C2\SC(=O)N(CC(=O)Nc3ccc4c(c3)OCO4)C2=O)o1`, the inhibition is 61.2% (active).
The value for `CCCN1C(=O)C(NS(=O)(=O)c2ccc(N)cc2)(C(F)(F)F)C(C(=O)OC)=C1C` (centres undefined) was -1.38% (inactive); that for `O=C(Nc1cc2c3c(c1)C1CCCC1CN3CC1CCCC21)c1ccc([N+](=O)[O-])cc1` (centres undefined) was 2.81% (inactive); that for `COc1ccc(NC(=O)CN2C(=O)CSC2=O)cc1` was -1.92% (inactive).
For `COc1ccc(Br)cc1/C=N/Nc1ccc(S(=O)(=O)Nc2ccccc2C(=O)O)cc1[N+](=O)[O-]` the value was 71.1% (active); for `Cc1ncc([N+](=O)[O-])n1CCOC(=O)c1ccc(Br)cc1`, -0.676% (inactive).
Consider `C[C@]12CC[C@H](O)CC1=CCC1C2CC[C@@]2(C)C1CC[C@@H]2NC(=O)CCC(=O)O` (some centres undefined), for which the inhibition was -0.874% (inactive).
As to `O=C(COC(=O)C1CCCCC1)Nc1ccc([N+](=O)[O-])cc1`, the inhibition is 0.534% (inactive).
For the molecule `CNc1cnc(-c2cc(OC)c(OC)c(OC)c2)cn1`, the inhibition was 0.718% (inactive).
For `O=C(Nc1ccncc1)c1cc(-c2ccccn2)nc2ccc(Br)cc12` the value was 51.5% (active); for `CC1(C(=O)NCc2ccccc2)CN(S(C)(=O)=O)CC(=O)N1CC(F)(F)F` (centres undefined), -0.703% (inactive).
Turning to `COCCNc1nc(-c2ccccc2)nc2c1oc1ccccc12`, the inhibition is 2% (inactive).
Consider `N#Cc1ccc(OCC(=O)NC(=O)NC2CCS(=O)(=O)C2)cc1` (centres undefined), for which the inhibition is -1.41% (inactive).
With `CCN(CCn1cccn1)Cc1cn[nH]c1-c1ccc(OC)cc1F`, the inhibition is -1.15% (inactive).
Regarding `CS(=O)(=O)N1CCCCC1c1cc(C(=O)NCc2ccccc2)no1` (centres undefined), the inhibition was -1.43% (inactive).
For `CCn1ccnc1CNC(=O)CC1C(=O)NCCN1Cc1ccc(F)cc1Cl` (centres undefined) the value was 1.38% (inactive).
As for `COCc1ccc(CN2CCC(Oc3ccc(C(=O)NCc4ccccn4)cc3)CC2)o1`, the inhibition is -0.769% (inactive).
For `CCN1CCN(c2ccc(S(=O)(=O)N3CCCCC3)cc2NC(=O)Cc2c(Cl)cccc2Cl)CC1` the value was 1.2% (inactive); for `CCN1C(=O)C(=O)N(CC(=O)Nc2cc(C)ccc2C)C1=O`, -0.207% (inactive); for `CCC(C)N(C(=O)COC(=O)c1nc(Cl)ccc1Cl)C1CCS(=O)(=O)C1` (centres undefined), -0.848% (inactive).
For `COc1ccc(C(O)c2nc(-c3ccc4c(c3)OCO4)cs2)cc1` (centres undefined) the value was 0.808% (inactive); for `CN(CC(=O)Nc1ccc(Cl)cc1)C(=O)CNC(=O)c1ccc2ccccc2c1`, 0.862% (inactive).
Turning to `Cc1nc(CC(=O)NNS(=O)(=O)c2ccc(F)c(Cl)c2)cs1`, the inhibition is -1.65% (inactive).
For `O=C(COc1ccc(/C=N/NC(=O)c2ccc(O)cc2)cc1)Nc1ccc([N+](=O)[O-])cc1` the value was 71.4% (active); for `COc1ccc(OC)c(Nc2nc(-c3ccc(O)c(O)c3)cs2)c1`, 62.5% (active).
The value for `CCn1ccnc1CNC(=O)CC1C(=O)NCCN1CCCc1ccccc1` (centres undefined) was -2.22% (inactive); that for `CCOc1cc2[nH]c(=S)n(Cc3ccc(C(=O)N4CCN(C)CC4)cc3)c(=O)c2cc1OCC` was 1.07% (inactive).
With `C[C@@H](C(=O)Nc1ccc2ccccc2c1)[C@@H]1C[C@@]1(C)[C@@H](NC(=O)c1cccnc1)c1ccccc1`, the inhibition was 0.267% (inactive).
With `CN(C)C(=O)Cn1c(=O)n(S(=O)(=O)c2ccccc2)c2ccccc21`, the inhibition was -0.0726% (inactive).
Take `C=CC1=C(C(=O)O)N2C(=O)[C@@H](NC(=O)/C(=N/OCC(=O)O)c3csc(N)n3)[C@H]2SC1`: the inhibition was 77.9% (active).
On to `CCSc1nc(=S)n(CC)c(C)c1C(C)=O`, for which the inhibition is -0.754% (inactive).
The value for `Cn1c(=O)cc(OCC(=O)N2CCN(c3ccccc3F)CC2)c2ccccc21` was -0.233% (inactive); that for `CC(C)(Oc1ccc(Cl)cc1)C(=O)OCC(=O)NCCc1ccc(S(N)(=O)=O)cc1` was -0.949% (inactive).
For `CN(C)c1cccc(C(=O)N2CCC(n3nccc3NC(=O)C3CCOC3)CC2)c1` (centres undefined) the value was -1.94% (inactive); for `O=C(c1cc(-c2ccco2)nc2ccccc12)N(Cc1nnc(-c2ccc(Cl)cc2)o1)C1CC1`, 3% (inactive).
The value for `O=C(CCN1C(=O)c2ccncc2C1=O)Nc1ccc2c(c1)OCCO2` was 0.479% (inactive); that for `COC(=O)c1ccc(C23CC4(C2)[C@H](CN(Cc2cccnc2)[C@@H]4c2ccccc2)C3c2ccc(Cl)nc2)cc1` (some centres undefined) was 8.71% (inactive); that for `CCc1ccc(CCC(=O)Nc2ccc(S(N)(=O)=O)cc2)o1` was -1.91% (inactive).
Turning to `c1ccc(-c2cc(N3CCCCC3)c3ccccc3n2)cc1`, the inhibition is 67.2% (active).
For `CCCn1c(N)c(N(CCOC)C(=O)C2CCCC2)c(=O)[nH]c1=O` the value was -0.34% (inactive); for `CC1C(=O)N(Cc2cn(CC3CCCCC3)nn2)CCS(=O)(=O)N1Cc1ccc(-c2cccc(N(C)C)c2)cc1` (centres undefined), 2.27% (inactive); for `C[C@H]1CN([C@@H](C)CO)S(=O)(=O)c2ccc(-c3cccc(F)c3)cc2O[C@@H]1CN(C)C`, -1.08% (inactive).
The value for `O=c1ccc2cc(S(=O)(=O)N3CCN(c4ccccc4)CC3)ccc2o1` was -2.32% (inactive).
For `O=C(c1ccccc1)c1ccc2nc(N3CCCCC3)c3nncn3c2c1` the value was 2.58% (inactive); for `C[C@H](CO)N1C[C@H](C)[C@@H](CN(C)S(=O)(=O)c2ccc(Oc3ccccc3)cc2)OCc2cn(nn2)CCCC1=O`, -0.314% (inactive).
As to `FC(F)(F)c1cccc(-c2nc(COc3ccc(Cl)cc3Cl)no2)c1`, the inhibition is 2.97% (inactive).
`CC(OC(=O)c1c(F)cccc1F)C(=O)NCCC1=CCCCC1` (centres undefined): the inhibition is 0.59% (inactive).
The value for `CCCc1c(C)nc2scc(-c3ccc(Cl)cc3)n2c1=O` was -0.6% (inactive); that for `COc1ccc(NC(=O)Nc2ccc3c(c2)C(=O)N([C@H](C)CO)C[C@H](C)[C@@H](CN(C)C(=O)Nc2ccc4c(c2)OCO4)O3)cc1` was 0.628% (inactive); that for `C#CCN(N(C)c1ncc(C(F)(F)F)cc1Cl)S(=O)(=O)c1ccc2ccccc2c1` was 5.44% (inactive).
The value for `CC(Oc1ccc(F)cc1F)C(=O)/C=C/N(C)C` (centres undefined) was 0.234% (inactive); that for `O=S(=O)(c1ccc(F)cc1)N1CCN(C(=S)NCc2ccco2)CC1` was 0.0562% (inactive).
The value for `COc1ccc(CC(NC(C)=O)C(=O)NC2CCN(C(=O)c3ccc(Cl)cc3)CC2)cc1` (centres undefined) was 0.435% (inactive); that for `Cc1ccc(N2C(=O)C3C4C=CC(CC4)C3C2=O)cc1Br` (centres undefined) was -1.41% (inactive).
Turning to `Cc1csc(NC(=O)CSc2nnc(-c3cccnc3)o2)n1`, the inhibition was -0.391% (inactive).
Regarding `C=CCn1c(=O)n(C)c2c(=O)n(C)c(=O)n(C)c21`, the inhibition is 0.217% (inactive).
For `CC(NC(=S)NNS(=O)(=O)c1ccc(C(C)(C)C)cc1)c1ccccc1` (centres undefined) the value was 2.08% (inactive); for `COCCCNC(=O)C1CC(=O)N(CCc2ccccc2)C1` (centres undefined), -0.151% (inactive); for `O=C(O)c1ccccc1OCc1ccccc1Cl`, -0.307% (inactive).
For `O=C(NCc1ccc2c(c1)OCO2)c1c(O)nc2sccn2c1=O` the value was 53.5% (active).
Take `COc1cnc(SCc2ccc(Cl)c(Cl)c2)nc1Cl`: the inhibition is 3.06% (inactive).
The value for `Cn1c(C(=O)OC(C(=O)NC2CCCCC2)c2ccccn2)cc2sccc21` (centres undefined) was 0.323% (inactive); that for `O=c1c(Cl)c(NCc2ccc(F)cc2Cl)cnn1C12CC3CC(CC(C3)C1)C2` was 1.08% (inactive).
With `CC1CCN(C(=S)c2cccc(O)c2)CC1`, the inhibition was 0.643% (inactive).
For the molecule `N#CCSc1nn(-c2ccc(F)cc2)c(=S)s1`, the inhibition was -0.858% (inactive).
The value for `Cn1c(CN2CCOCC2)nc2cc(NC(=O)c3ccc(Cl)cc3)ccc21` was -0.278% (inactive).
The value for `COc1ccccc1OCCNC(=O)C(CCSC)NC(=O)COc1ccccc1` (centres undefined) was -1.42% (inactive); that for `FC(F)(F)c1ccc2c3n(nc2c1)CCN=C3c1ccc(Cl)cc1` was -0.582% (inactive); that for `COC(=O)c1c(NC(=O)CN(c2ccc(C)c(C)c2)S(C)(=O)=O)sc2c1CCCC2` was 1.37% (inactive).
Take `Nc1ccc(Cl)c(S(=O)(=O)Nc2ccccc2Cl)c1`: the inhibition was -0.587% (inactive).
Turning to `O=C1c2ccccc2C(Nc2ccc3c(c2)OCCO3)N1Cc1ccco1` (centres undefined), the inhibition was 0.866% (inactive).
For `CN(CCC1CCOCC1)C(=O)CC1C(=O)NCCN1Cc1cccc(F)c1` (centres undefined), the inhibition was -1.38% (inactive).
Turning to `COC(=O)C(C)C1Sc2ccccc2NC1=O` (centres undefined), the inhibition is 0.652% (inactive).
With `O=C(CCc1nc2sc3c(c2c(=O)[nH]1)CCCC3)NCC(=O)Nc1ccccc1Br`, the inhibition is 9.36% (inactive).
Consider `CSCCC(NC(=O)c1ccco1)C(=O)NCCc1ccc(F)cc1` (centres undefined), for which the inhibition is -1.2% (inactive).
For the molecule `Cc1ccc(Cc2c(-c3ccc(Cl)cc3)nc3c4ccccc4ccn23)cc1`, the inhibition is 6.26% (inactive).
On to `O=C(COC(=O)c1ccc([N+](=O)[O-])o1)NC12CC3CC(CC(C3)C1)C2`, for which the inhibition was 1.22% (inactive).
For `O=C(NN=Cc1ccccc1O)NN=Cc1ccccc1O` the value was 61.8% (active); for `CN1CCN(Cc2c(C(=O)N3CCc4ccccc4C3)nc3ccc(Cl)cn23)CC1`, -1.43% (inactive); for `O=C(O)COCC(=O)NCc1csc2ccc(Cl)cc12`, -1.97% (inactive).
For `O=c1c2cc(-c3ccccc3)sc2nc2n1N=C(c1cccs1)CS2` the value was 61.5% (active); for `CCS(=O)(=O)N1Cc2ccccc2CC1C(=O)Nc1ccc(OC)cc1OC` (centres undefined), -0.419% (inactive).
The value for `O=c1c2ccccc2nnn1CSc1nc2sc3c(c2c(=O)n1CC1CCCO1)CCC3` (centres undefined) was 4.21% (inactive); that for `O=C(CSc1ccc(-c2ccccn2)nn1)Nc1ccccc1` was 0.337% (inactive).
With `CCN(c1ccccc1)S(=O)(=O)c1cc2c(cc1C)n(C)c(=O)c(=O)n2C`, the inhibition was 0.0122% (inactive).

As a reminder, the inhibition is the drop in the measured response relative to a control, in per cent.
